Screens deposited in PubChem by several laboratories.
This is one part of a sample in which hits are shown more often than they occur.
Calb FLC – C. albicans growth modulation with fluconazole; growth inhibition, % (no concentration beside the values); 300,000 compounds, 0.57% hits; C. albicans CaCi-2 (fluconazole-resistant clinical isolate) + fluconazole, Alamar Blue growth, 48 h; AID 1979;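 active means growth inhibition above about 58% in most replicates, limit read from the data, passing the limit was not always enough; inconclusive means exactly half the replicates above a set limit; inactive means most replicates below a set limit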;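 further: all wells also contain fluconazole at 8 µg/ml as a sub-toxic cotreatment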
T cruzi inh – blocks replication of Trypanosoma cruzi; 300,000 compounds, 1.4% hits; AID 1885; T. cruzi beta-gal in NIH3T3, luminescence, 90 h; inhibition, % (concentration not given with the values);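 active means mean inhibition across valid replicates above about 55%, limit read from the data; inconclusive means mean below that limit but half or more replicates reach it; inactive means mean below it, under half of replicates reach it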;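 further: signal also drops with host cell toxicity which is not excluded here; higher percent means less beta-gal luminescence so fewer parasites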
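System: Mouse NIH/3T3 fibroblasts infected with β-gal-expressing T. cruzi Tulahuen C4 | Quantity: NIH/3T3 cells, 5,000 per well | Reagent: 5000 reporter trypomastigotes per well | Dosing: Compound pinned at 50 nL/well, DMSO | Schedule: 3 h host attachment, then at least 90 h co-culture | Detection: GalScreen luminescence, 60 min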
L major viab – Leishmania major promastigote growth inhibition; inhibition, % at 10 µM; Leishmania major promastigotes, resazurin fluorescence viability; 200,000 compounds, 9% hits; in the data active means inhibition above about 50%;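 further: promastigotes grown with compound for 44 hours at 28 °C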
PolyA inhibitor – yeast polyadenylation inhibition | S. cerevisiae SKY197-pL101 polyadenylation reporter, beta-gal luminescence; efflux-impaired pdr1/pdr3 knockout yeast; score 100 = 6 SD above DMSO | activity score, % at 12 µM | 300,000 compounds, 0.02% hits | AID 1875;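 active means lowest replicate activity score at least 50, where 100 means six control SD above control mean; inconclusive means lowest score under 50 but half or more replicates reach 50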;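 further: yeast exposed to compound for 9 h at 30 °C; higher score means more reporter readthrough which indicates perturbed polyadenylation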
NLRP3 yeast inh – blocks the NALP3 inflammasome reconstituted in yeast; Yeast reconstituted NLRP3/ASC/caspase-1, beta-gal luminescence, 24 h; 330,000 compounds, 0.39% hits; inhibition, % at 10 µM;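 active means inhibition of 50% or more; inactive means inhibition below 50%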
NALP1 inh – blocks the NALP1 inflammasome reconstituted in yeast; inhibition, % at 10 µM; S. cerevisiae NALP1/ASC/caspase-1 growth, X-gal OD620, 72 h; 280,000 compounds, 0.61% hits; in the data active means inhibition mostly above about 24%, no sharp cut-off; inactive means mostly below about 32%
Of the large screens only hits and unclear results are named; the others gave an inactive call.

Cc1nc2nc(C)c(CCC(=O)NC(C)c3ccc4c(c3)OCCO4)c(C)n2n1 (stereo unspecified)	none
Cc1ccc(S(=O)(=O)/N=C2\C=C(Nc3cccc(C(=O)O)c3)C(=O)c3ccccc32)cc1	none (no result: L major viab)
Clc1ccc(-c2cn(-c3ccc(Cl)cc3)c3[n+]2CCCCC3)cc1	none (no result: L major viab)
CCOC(=O)c1c(NC(=O)CN2CCCCC2)sc(C)c1C	none
O=C(O)COc1ccccc1C=NNc1ccc([N+](=O)[O-])cc1S(=O)(=O)Nc1ccc(Cl)cc1	none (no result: Calb FLC, T cruzi inh, L major viab, PolyA inhibitor, NALP1 inh)
Cc1c(Cl)cccc1NC(=S)N1CCCN(Cc2ccccc2F)C1	L major viab 82
COc1ccccc1NC(=O)Nc1ccncc1	L major viab 97
CC(=O)c1cc2c(cc1NC(=O)c1c(-c3ccccc3)noc1C)OCO2	none
c1ccc(-c2noc(CSc3nnc(Cc4cccs4)n3-c3ccccc3)n2)cc1	L major viab 65.1
Cc1ccc(S(=O)(=O)NCCC(=O)OCC(=O)N2CCCC2=O)cc1C	none (no result: L major viab, NALP1 inh)
COc1cc(C2N(c3ccccc3)CCN2c2ccccc2)cc(OC)c1OC	none
O=C(Nc1cccc(NC(=O)c2ccco2)c1)c1ccc2c(c1)OCO2	L major viab 81.0
CCOc1ccc(S(=O)(=O)Nc2cc(SCC(=O)O)c(O)c3ccccc23)cc1	none (no result: L major viab, NLRP3 yeast inh)
Cc1ccc(C(=O)CSc2nnc(CNc3ccc(C)cc3C)n2Cc2ccco2)cc1	L major viab 60
COc1ccc(NS(=O)(=O)c2cc([N+](=O)[O-])ccc2NN=Cc2ccccc2OCC(=O)O)cc1	none (no result: Calb FLC, T cruzi inh, L major viab, PolyA inhibitor, NALP1 inh)
CCOC(=O)C1(CCCc2ccccc2)CCN(C(=O)CCc2cnn(C)c2)CC1	none
CCOc1cc(CNc2ccccc2)cc(Br)c1OCC(=O)NC(C)(C)C	none
O=C(Nc1nc(-c2ccccc2)cs1)C1CCCCN1S(=O)(=O)c1ccc(Cl)cc1 (stereo unspecified)	T cruzi inh 78, L major viab 100
COc1ccc(C)cc1S(=O)(=O)N1c2ccccc2CC1C (stereo unspecified)	L major viab 100
COc1ccccc1CN1CCN(Cc2nc(Cc3ccccc3)no2)CC1	T cruzi inh 63
CCN1CC=C2C(C#N)=C(N)C(C#N)(C#N)C(c3cc(Cl)ccc3Cl)C2C1 (stereo unspecified)	L major viab 65.0 (no result: NLRP3 yeast inh)
CCOc1ccc(NC(=O)COC(=O)Cc2ccsc2)cc1	none (no result: Calb FLC, T cruzi inh, L major viab, PolyA inhibitor, NALP1 inh)
COc1ccc(O)c(C(=O)c2cnc3c(c2)c(=O)[nH]c(=O)n3C)c1	none
COc1ccc(C(C[N+](=O)[O-])c2c(C)[nH]n(-c3ccccc3)c2=O)cc1 (stereo unspecified)	NALP1 inh 45 (no result: L major viab)
CS(=O)(=O)Cc1cc(N2CCCC2)nc(-c2ccccc2)n1	L major viab 61
NC(=O)[C@@H]1CC2(CC(c3cccc(NC(=O)CC(c4ccccc4)c4ccccc4)c3)=NO2)CN1C(=O)c1ccc(Cl)cc1 (stereo partly specified)	T cruzi inh 57 (no result: L major viab, NALP1 inh)
COc1ccc(/C=C2\CCCCC2=O)cc1	none (no result: L major viab, NALP1 inh)
COc1ccc(CCC(=O)N2CCN(S(=O)(=O)c3ccc(C)cc3)CC2)cc1	none (no result: Calb FLC, T cruzi inh, L major viab, PolyA inhibitor, NALP1 inh)
Cc1cc(Cl)ccc1OCCn1cncn1	none
CCn1nnnc1SCC(=O)Nc1nc(-c2cccs2)cs1	L major viab 55
COc1ccccc1-c1cc(C(F)(F)F)nc(S(=O)(=O)CCCC(=O)O)n1	none
Clc1ccc(SCCCCn2ccnc2)cc1	L major viab 100.1
Clc1ccc(-c2c[n+]3c(n2-c2ccccc2)SCC3)cc1	L major viab 97
COc1ccccc1N(C(=O)NCc1ccccc1)C1=NCC(C)S1 (stereo unspecified)	L major viab 57, PolyA inhibitor inconclusive
O=C1CSC(c2ccccc2)N1c1cccnc1 (stereo unspecified)	none (no result: L major viab)
Clc1ccccc1OCCN1CCC(Cc2ccccc2)CC1	L major viab 89.9
Cc1ccc(N(CC(O)CN2CCCCC2)S(=O)(=O)c2ccccc2[N+](=O)[O-])cc1 (stereo unspecified)	L major viab 99.0
Cc1cc(NC(=O)c2cccc([N+](=O)[O-])c2)n(-c2ccccc2)n1	none
